Assays:
[1] = Diameter of zone of inhibition for cell colony formation of normal fibroblast at the dose of 200 ug; Range is 0-2.6; type: functional, Homo sapiens
How it was run: (§1)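 Soft agar disk diffusion: leukemia (L1210), solid tumor (HCT116, or colon H15) and normal fibroblast cells seeded in soft agar in separate 60 mm dishes. Compound applied to a filter paper disk (dose in μg/disk) set on the agar. Colony-formation inhibition zones read after 6–7 days at 37 °C. 200 zone units = 6.5 mm; 950 = total inhibition; a range marks partial colony shrinkage. n > 2 unless noted.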

L1210 [2] = experiment: Diameter of zone of inhibition for cell colony formation of leukemia L1210 at the dose of 200 ug; Range is 0-6.5; type: functional, Mus musculus; how it was run: as §1
HCT-116 [3] = experiment: Diameter of zone of inhibition for cell colony formation of solid tumor HCT116 at the dose of 200 ug; type: functional, Homo sapiens
How it was run: (§2)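 HCT116, L1210 leukaemia and normal fibroblast cells were seeded in soft agar in separate 60 mm dishes. The compound was applied to a filter-paper disk laid on the agar. Colony-formation inhibition zones were read after 6–7 days at 37 °C and expressed in zone units (200 units = 6.5 mm; 950 = total inhibition; 0 = none). n > 2 unless otherwise indicated.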

SW-620 = experiment: Growth inhibitory activity against human colon SW620 cell line; type: functional
How it was run: (§3)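 Cell-line screen run at NCI by published procedures. […] The mean graph midpoint is taken across all human cancer cell lines successfully tested.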

RXF 393 = experiment: Growth inhibitory activity against human renal RXF-393 cell line; type: functional; how it was run: as §3
HL-60 = experiment: Growth inhibitory activity against human leukemia HL-60 (TB) cell line; type: functional; set-up: unit not given here
HT-29 = experiment: Growth inhibitory activity against human colon HT-29 cell line; type: functional; how it was run: as §3
HCT-116 [4] = experiment: Growth inhibitory activity against human colon HCT116 cell line; type: functional; how it was run: as §3
NCI-H522 = experiment: Growth inhibitory activity against human lung NCI-H522 cell line; type: functional; how it was run: as §3
MCF7 = experiment: Growth inhibitory activity against human breast MCF-7 cell line; type: functional; how it was run: as §3
[5] = system: Panel (Carcinoma cell lines); experiment: Mean graph mid point value for cytotoxic activity against human cancer cell lines was determined; type: functional; how it was run: as §3
[6] = Diameter of zone of inhibition for cell colony formation of normal fibroblast at the dose of 210 ug; Range is 0-6.5; type: functional, Homo sapiens; how it was run: as §1
HCT-116 [7] = experiment: Diameter of zone of inhibition for cell colony formation of solid tumor HCT116 at the dose of 210 ug; type: functional, Homo sapiens; how it was run: as §2
L1210 [8] = experiment: Diameter of zone of inhibition for cell colony formation of leukemia L1210 at the dose of 210 ug; type: functional, Mus musculus; how it was run: as §1
L1210 [9] = experiment: Diameter of zone of inhibition for cell colony formation of leukemia L1210 at the dose of 200 ug; type: functional, Mus musculus; how it was run: as §1
[10] = Diameter of zone of inhibition for cell colony formation of normal fibroblast at the dose of 200 ug; type: functional, Homo sapiens; how it was run: as §1
HCT-116 [11] = experiment: Diameter of zone of inhibition for cell colony formation of solid tumor HCT116 at the dose of 190 ug; type: functional, Homo sapiens; how it was run: as §1
L1210 [12] = experiment: Diameter of zone of inhibition for cell colony formation of leukemia L1210 at the dose of 190 ug; type: functional, Mus musculus; how it was run: as §1
[13] = Diameter of zone of inhibition for cell colony formation of normal fibroblast at the dose of 190 ug; Range is 0-12.025; type: functional, Homo sapiens; how it was run: as §1
Mus musculus [14] = experiment: Tumor growth delay of human HCT116 colorectal carcinoma in mice after intravenous administration at dose of 85 mg/kg; type: functional
How it was run: (§4)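 Female nude mice were implanted with HCT116 tumour tissue from donor mice and randomized once tumours averaged 100 mm3. The sodium salt in saline (pH 7.4) was given by iv bolus on days 1–5 and 8–12. Tumour volumes were recorded twice weekly. TGD = T − C, the time to reach 500 mm3 taken from a fitted tumour-growth model.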

Mus musculus [15] = experiment: Tumor growth delay of human HCT116 colorectal carcinoma in mice after intravenous administration at dose of 128 mg/kg; type: functional; how it was run: as §4
Mus musculus [16] = experiment: Tumor growth delay of human HCT116 colorectal carcinoma in mice after intravenous administration at dose of 64 mg/kg; type: functional; how it was run: as §4
L1210 [17] = experiment: Diameter of zone of inhibition for cell colony formation of leukemia L1210 at the dose of 210 ug; Range is 0-5.525; type: functional, Mus musculus; how it was run: as §1
L1210 [18] = experiment: Diameter of zone of inhibition for cell colony formation of leukemia L1210 at the dose of 210 ug; Range is 3.75-5.525; type: functional, Mus musculus; how it was run: as §1
[19] = Diameter of zone of inhibition for cell colony formation of normal fibroblast at the dose of 210 ug; Range is 0-13.975; type: functional, Homo sapiens; how it was run: as §1
[20] = Diameter of zone of inhibition for cell colony formation of normal fibroblast at the dose of 190 ug; Range is 0-12.35; type: functional, Homo sapiens; how it was run: as §1
[21] = Diameter of zone of inhibition for cell colony formation of normal fibroblast at the dose of 190 ug; Range is 0-2.275; type: functional, Homo sapiens; how it was run: as §1
L1210 [22] = experiment: Diameter of zone of inhibition for cell colony formation of L1210 leukemia cell lines at the dose of 200 ug; type: functional, Mus musculus; how it was run: as §1
[23] = Diameter of zone of inhibition for cell colony formation of normal fibroblast at the dose of 200 ug; Range is 0-11; type: functional, Homo sapiens; how it was run: as §1
L1210 [24] = experiment: Diameter of zone of inhibition for cell colony formation of leukemia L1210 at the dose of 200 ug; Range is 1.3-5.85; type: functional, Mus musculus; how it was run: as §1
[25] = Diameter of zone of inhibition for cell colony formation of normal fibroblast at the dose of 200 ug; Range is 0-11.7; type: functional, Homo sapiens; how it was run: as §1
[26] = Diameter of zone of inhibition for cell colony formation of normal fibroblast at the dose of 190 ug; Range is; type: functional, Homo sapiens; how it was run: as §1
[27] = Diameter of zone of inhibition for cell colony formation of normal fibroblast at the dose of 190 ug; Range is 0-6.5; type: functional, Homo sapiens; how it was run: as §1
L1210 [28] = experiment: Diameter of zone of inhibition for cell colony formation of leukemia L1210 at the dose of 190 ug; Range is 3.75-4.875; type: functional, Mus musculus; how it was run: as §1
[29] = Diameter of zone of inhibition for cell colony formation of normal fibroblast at the dose of 190 ug; Range is 0-10.25; type: functional, Homo sapiens; how it was run: as §1
HCT-116 [30] = experiment: Diameter of zone of inhibition for cell colony formation of solid tumor HCT116 at the dose of 190 ug; Range is 22.75-24.375; type: functional, Homo sapiens; how it was run: as §2

COC(=O)c1ccc(S(=O)(=O)NC(=O)c2ccc(Cl)cc2Cl)cc1
Inhibition [1]: 2.6 mm | Inhibition (L1210 [2]): 6.5 mm | Inhibition (HCT-116 [3]): 21.12 mm

Cc1cc(Cl)ccc1C(=O)NS(=O)(=O)c1ccc(Cl)cc1
GI50 (SW-620): 37.9 µM | GI50 (RXF 393): 8.6 µM | GI50 (HL-60): 49.5 | GI50 (HT-29): 100 µM | GI50 (HCT-116 [4]): 9.7 µM | GI50 (NCI-H522): 100 µM | GI50 (MCF7): 17.7 µM | MGM [5]: 41.7

COc1ccc(S(=O)(=O)NC(=O)c2ccc(Cl)cc2Cl)cc1OC
Inhibition [6]: 6.5 mm | Inhibition (HCT-116 [7]): 16.25 mm | Inhibition (L1210 [8]): 0 mm

O=C(NS(=O)(=O)c1cc([N+](=O)[O-])ccc1Cl)c1ccc(Cl)cc1Cl
Inhibition (L1210 [9]): 0 mm | Inhibition [10]: 0 mm | Inhibition (HCT-116 [3]): 0 mm

O=C(NS(=O)(=O)c1cccc(-c2ccccc2)c1)c1ccc(Cl)cc1Cl
Inhibition (HCT-116 [11]): 19.5 mm | Inhibition (L1210 [12]): 0 mm | Inhibition [13]: 12.02 mm

O=C(NS(=O)(=O)c1ccccc1)c1ccc(Cl)cc1Cl
GI50 (SW-620): 8.6 µM | GI50 (RXF 393): 4.3 µM | GI50 (HL-60): 32.9 | GI50 (HT-29): 52 µM | Growth delay (Mus musculus [14]): 15 days | GI50 (HCT-116 [4]): 5.4 µM | GI50 (NCI-H522): 18.7 µM | Growth delay (Mus musculus [15]): 22 days | GI50 (MCF7): 18.9 µM | Growth delay (Mus musculus [16]): 14 days | MGM [5]: 33.1

O=C(NS(=O)(=O)c1cc(Cl)cc(Cl)c1)c1ccc(Cl)cc1Cl
Inhibition (L1210 [17]): 5.52 mm | Inhibition [6]: 6.5 mm | Inhibition (HCT-116 [7]): 12.35 mm

O=C(NS(=O)(=O)c1ccc(Br)cc1)c1ccc(Cl)cc1Cl
Inhibition (HCT-116 [7]): 20.15 mm | Inhibition (L1210 [18]): 5.52 mm | Inhibition [19]: 13.97 mm

Cc1ccc(S(=O)(=O)NC(=O)c2ccc(Cl)cc2Cl)cc1Cl
Inhibition (HCT-116 [11]): 18.52 mm | Inhibition [20]: 12.35 mm

O=C(NS(=O)(=O)c1ccc(Cl)cc1)c1ccc(Cl)cc1
Inhibition (HCT-116 [11]): 10.72 mm | Inhibition (L1210 [12]): 5.85 mm | Inhibition [21]: 2.27 mm

O=C(NS(=O)(=O)c1ccc(Cl)cc1)c1ccc(Cl)cc1Cl
GI50 (SW-620): 39.6 µM | GI50 (RXF 393): 11 µM | GI50 (HL-60): 34.7 | GI50 (HT-29): 54.8 µM | Inhibition (L1210 [22]): 6.5 mm | GI50 (HCT-116 [4]): 5.3 µM | Inhibition [23]: 11 mm | GI50 (NCI-H522): 8.6 µM | GI50 (MCF7): 1.5 µM | MGM [5]: 26.3 | Inhibition (HCT-116 [3]): 19.5 mm

O=C(NS(=O)(=O)c1ccc(Cl)c(Cl)c1)c1ccc(Cl)cc1Cl
Inhibition (L1210 [24]): 5.85 mm | Inhibition [25]: 11.7 mm | Inhibition (HCT-116 [3]): 18.2 mm

O=C(NS(=O)(=O)c1ccc([N+](=O)[O-])cc1)c1ccc(Cl)cc1Cl
Inhibition [26]: 10.07 mm | Inhibition (HCT-116 [11]): 17.55 mm | Inhibition (L1210 [12]): 3.57 mm

O=C(NS(=O)(=O)c1cccc(Cl)c1)c1ccc(Cl)cc1Cl
Inhibition [27]: 6.5 mm | Inhibition (HCT-116 [11]): 16.73 mm | Inhibition (L1210 [28]): 4.87 mm

Cc1cc(Br)ccc1C(=O)NS(=O)(=O)c1ccc(Cl)cc1
Inhibition (L1210 [12]): 0 mm | Inhibition [29]: 10.25 mm | Inhibition (HCT-116 [30]): 24.37 mm
